Data from ChEMBL document CHEMBL1124126, “Terminal bifunctional retinoids. Synthesis and evaluations related to cancer chemopreventive activity” (1988).

How the values were obtained:
Gallus gallus = species on record: Gallus gallus; test: Relative percent binding to cellular retinoic acid binding protein (CRABP) in chick embryo skin.
Method in brief: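 Competition of unlabeled retinoid with [3H]retinoic acid for binding to CRABP from chick embryo skin. Inhibition caused by a 100-fold molar excess of unlabeled retinoic acid defined as 100%.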

F9 = test: Ability to induce differentiation of mouse F9 embryonal carcinoma cells.; type: functional; conditions: read-out: ED50 (the source's name)
Method in brief: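 Mouse F9 embryonal carcinoma cells grown at 1 × 10^5 cells/mL for 4 days with or without retinoid at 10^-7 to 10^-11 M. Harvest fluid mixed with 0.13 μM plasminogen, 0.3 mM H-D-Val-Leu-Lys-p-NA, 0.1% Tween 80 and fibrinogen fragments in Tris·HCl pH 7.5. Incubated 4 h at 25 °C, p-nitroaniline read at 405 nm. Triplicate mean absorbances plotted semilog against molarity; ED50 taken at midpoint between maximal and minimal absorbance.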

CCNC(=O)\C(C(=O)O)=C(C)/C=C/C=C(C)/C=C/C1=C(C)CCCC1(C)C
RA (Gallus gallus): 55%
EC50 (F9): 600 pM

CCNC(=O)\C(C(=O)OCC)=C(C)/C=C/C=C(C)/C=C/C1=C(C)CCCC1(C)C
RA (Gallus gallus): 0%
EC50 (F9): 6000 pM

CCNC(=O)/C(C(=O)O)=C(C)/C=C/C=C(C)/C=C/C1=C(C)CCCC1(C)C
RA (Gallus gallus): 55%
EC50 (F9): 500 pM

CC(/C=C/C=C(C)/C=C/C1=C(C)CCCC1(C)C)=C(C(=O)O)C(=O)O
RA (Gallus gallus): 65%
EC50 (F9): 500 pM

CCOC(=O)C(C(=O)OCC)=C(C)/C=C/C=C(C)/C=C/C1=C(C)CCCC1(C)C
RA (Gallus gallus): 0%
EC50 (F9): 4500 pM

CC1=C(/C=C/C(C)=C/C=C/C(C)=C\C(=O)O)C(C)(C)CCC1 [ISOTRETINOIN]
RA (Gallus gallus): 100%
EC50 (F9): 300 pM

CCNC(=O)/C(C(=O)OCC)=C(C)/C=C/C=C(C)/C=C/C1=C(C)CCCC1(C)C
RA (Gallus gallus): 0%
EC50 (F9): 6000 pM

CCOC(=O)/C(C(=O)O)=C(C)/C=C/C=C(C)/C=C/C1=C(C)CCCC1(C)C
RA (Gallus gallus): 90%
EC50 (F9): 1000 pM

CC1=C(/C=C/C(C)=C/C=C/C(C)=C/C(=O)O)C(C)(C)CCC1 [TRETINOIN]
RA (Gallus gallus): 100%
EC50 (F9): 100 pM
